Drawing on ChEMBL document CHEMBL2176962, “Repositioning HIV-1 integrase inhibitors for cancer therapeutics: 1,6-naphthyridine-7-carboxamide as a promising scaffold with drug-like properties” (J Med Chem, 2012), this text covers inhibition, Activity and IC50 for five molecules.

Structures are written as SMILES. Calls of active or inactive are those of the source. The calls are words filed in the database; no cut-off is given here. Bounds are passed on as bounds.

Assay [1] has as its target Proto-oncogene tyrosine-protein kinase Src (Homo sapiens) (UniProt P12931). The assay can be described thus: Inhibition of SRC at 10 uM incubated for 60 mins using poly(Glu,Tyr)4:1 substrate and 10 uM ATP by ELISA. In short, it runs like this: (§1)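 ELISA with Poly(Glu,Tyr)4:1 (20 μg/mL) precoated as substrate and 10 μM ATP, in 50 mM HEPES pH 7.4, 20 mM MgCl2, 0.1 mM MnCl2, 0.2 mM Na3VO4, 1 mM DTT. Compound was tested at 10 μM, in duplicate. Kinase reaction ran 60 min at 37 °C. Phosphotyrosine was detected with PY99 and HRP anti-mouse IgG, developed with o-phenylenediamine/H2O2, stopped with H2SO4 and read at 492 nm. Inhibition = [1 − A492 treated/A492 control] × 100%. References: lapatinib (ErbB2) and PP2 (Src), each at 10 μM.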
(ELISA stands for enzyme-linked immunosorbent assay.)

The target in assay [2] is Receptor tyrosine-protein kinase erbB-2 (Homo sapiens) (UniProt P04626). The assay can be described thus: Inhibition of ErbB2 at 10 uM incubated for 60 mins using poly(Glu,Tyr)4:1 substrate and 10 uM ATP by ELISA. In short, it runs like this:
as §1

Assay [3] has as its system MDA-MB-435. The assay can be described thus: Induction of cell cycle arrest in human in human MDA-MB-435 cells assessed as accumulation at G0/G1 phase at 2 times cytotoxic IC50 level after 12 to 48 hrs by propidium iodide staining based flow cytometry. The assay is classed as functional. (In general: Flow cytometry measures light scatter and fluorescence of single cells or particles in a stream.)

The subject of assay [4] is MDA-MB-435. The assay can be described thus: Inhibition of colony formation in human MDA-MB-435 cells at 10 uM treated continuously for 7 days by crystal violet staining based colony formation assay. In kind it is functional, cell-based. Put shortly: (§2)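 MDA-MB-435 cells (500 per well) were adhered overnight and treated with compound at 10 μM, or across a dose range. The methods describe a 24 h treatment, then PBS washing and 7–10 days regrowth; the figure legend describes continuous 7-day treatment. Colonies were fixed and stained with 2% crystal violet containing 1% glutaraldehyde, then imaged.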

The subject of assay [5] is MDA-MB-435. The assay can be described thus: Inhibition of colony formation in human MDA-MB-435 cells treated continuously for 7 days by crystal violet staining based colony formation assay. In kind it is functional, cell-based. In short, it runs like this: as §2
The test system of assay [6] is LNCaP. The assay can be described thus: Cytotoxicity against human LNCAP cells incubated for 72 hrs by MTT assay. The assay is classed as functional, cell-based. Put shortly:
(§3)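 Cells were kept in DMEM (MDA-MB-435, MCF7, LNCaP) or RPMI (HT29, HCT116) with 10% heat-inactivated FBS and 2 mM L-glutamine, subconfluent and in exponential growth. They were seeded, allowed to adhere overnight, then exposed continuously to compound (10 mM DMSO stock) for 72 h. MTT was added to 0.3 mg/mL final for 3–4 h at 37 °C, formazan was dissolved in DMSO, and absorbance was read at 570 nm. Runs were in triplicate; IC50 came from log concentration versus percent cell kill.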

For assay [7], the system named is HT-29. The assay can be described thus: Cytotoxicity against human HT-29 cells incubated for 72 hrs by MTT assay. In kind it is functional, cell-based. Particulars: HT-29, 72 h. Put shortly:
as §3
In general terms: Tetrazolium dyes change colour on reduction, which living cells bring about.

For assay [8], the system named is MCF7. The assay can be described thus: Cytotoxicity against human MCF7 cells incubated for 72 hrs by MTT assay. Particulars: MCF7, 72 h. In kind it is functional, cell-based. Put shortly: as §3
Assay [9] deals with SK-BR-3. The assay can be described thus: Cytotoxicity against human SKBR3 cells incubated for 72 hrs by MTT assay. In kind it is functional, cell-based. Particulars: SK-BR-3, 72 h.
The test system of assay [10] is HCT-116. The assay can be described thus: Cytotoxicity against p53 expressing human HCT116 cells incubated for 72 hrs by MTT assay. In kind it is functional, cell-based. Particulars: HCT-116, 72 h. Put shortly: as §3
The test system of assay [11] is HCT-116. The assay can be described thus: Cytotoxicity against p53 deficient human HCT116 cells incubated for 72 hrs by MTT assay. The assay is classed as functional, cell-based. To be noted: HCT-116, 72 h. In short, it runs like this:
as §3

Assay [12] deals with MDA-MB-435. The assay can be described thus: Cytotoxicity against human MDA-MB-435 cells incubated for 72 hrs by MTT assay. In kind it is functional, cell-based. To be noted: MDA-MB-435, 72 h. Put shortly: as §3
For assay [13], the system named is Tyrosine-protein kinase ABL1 (Homo sapiens), P00519 [T315I]. The assay can be described thus: Inhibition of Abl T315I mutant at 10 uM in presence of ATP at Km level by kinase profiler method.
Assay [14] deals with T1, Aurora kinase A (Homo sapiens) (UniProt O14965).
T1 sequence (whole entry): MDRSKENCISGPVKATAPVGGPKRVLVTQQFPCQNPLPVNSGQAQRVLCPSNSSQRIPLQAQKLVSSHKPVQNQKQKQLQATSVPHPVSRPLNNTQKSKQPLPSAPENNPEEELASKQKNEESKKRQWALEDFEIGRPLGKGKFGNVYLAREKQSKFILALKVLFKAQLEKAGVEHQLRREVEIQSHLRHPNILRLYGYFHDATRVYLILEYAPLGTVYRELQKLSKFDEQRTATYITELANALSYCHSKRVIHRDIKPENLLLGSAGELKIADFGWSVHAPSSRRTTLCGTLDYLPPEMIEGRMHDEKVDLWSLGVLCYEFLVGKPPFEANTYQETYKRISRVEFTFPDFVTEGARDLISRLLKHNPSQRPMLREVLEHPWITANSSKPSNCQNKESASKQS
The assay can be described thus: Inhibition of Aurora A kinase at 10 uM in presence of ATP at Km level by kinase profiler method.

In assay [15] the target is Tyrosine-protein kinase Lck (Homo sapiens) (UniProt P06239). The assay can be described thus: Inhibition of LCK at 10 uM in presence of ATP at Km level by kinase profiler method.
Chain of Tyrosine-protein kinase Lck (Homo sapiens) (P06239 2-509 limits assumed): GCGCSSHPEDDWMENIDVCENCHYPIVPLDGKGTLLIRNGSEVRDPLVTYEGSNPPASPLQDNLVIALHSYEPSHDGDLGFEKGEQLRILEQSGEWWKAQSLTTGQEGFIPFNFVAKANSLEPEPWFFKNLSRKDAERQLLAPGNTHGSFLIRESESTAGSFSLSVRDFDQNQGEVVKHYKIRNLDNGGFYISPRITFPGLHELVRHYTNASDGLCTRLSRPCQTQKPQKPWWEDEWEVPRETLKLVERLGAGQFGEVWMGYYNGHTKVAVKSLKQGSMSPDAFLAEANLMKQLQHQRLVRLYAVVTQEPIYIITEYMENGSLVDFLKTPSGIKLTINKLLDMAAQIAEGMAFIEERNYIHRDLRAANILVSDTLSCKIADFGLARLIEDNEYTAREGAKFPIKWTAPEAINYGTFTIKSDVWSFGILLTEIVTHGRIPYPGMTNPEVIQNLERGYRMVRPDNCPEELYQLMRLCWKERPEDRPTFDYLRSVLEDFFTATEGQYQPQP
For assay [16], the target named is Fibroblast growth factor receptor 1 (Homo sapiens) (UniProt P11362). The assay can be described thus: Inhibition of FGFR1 at 10 uM in presence of ATP at Km level by kinase profiler method.
Chain of Fibroblast growth factor receptor 1 (Homo sapiens) (P11362 22-822 limits assumed): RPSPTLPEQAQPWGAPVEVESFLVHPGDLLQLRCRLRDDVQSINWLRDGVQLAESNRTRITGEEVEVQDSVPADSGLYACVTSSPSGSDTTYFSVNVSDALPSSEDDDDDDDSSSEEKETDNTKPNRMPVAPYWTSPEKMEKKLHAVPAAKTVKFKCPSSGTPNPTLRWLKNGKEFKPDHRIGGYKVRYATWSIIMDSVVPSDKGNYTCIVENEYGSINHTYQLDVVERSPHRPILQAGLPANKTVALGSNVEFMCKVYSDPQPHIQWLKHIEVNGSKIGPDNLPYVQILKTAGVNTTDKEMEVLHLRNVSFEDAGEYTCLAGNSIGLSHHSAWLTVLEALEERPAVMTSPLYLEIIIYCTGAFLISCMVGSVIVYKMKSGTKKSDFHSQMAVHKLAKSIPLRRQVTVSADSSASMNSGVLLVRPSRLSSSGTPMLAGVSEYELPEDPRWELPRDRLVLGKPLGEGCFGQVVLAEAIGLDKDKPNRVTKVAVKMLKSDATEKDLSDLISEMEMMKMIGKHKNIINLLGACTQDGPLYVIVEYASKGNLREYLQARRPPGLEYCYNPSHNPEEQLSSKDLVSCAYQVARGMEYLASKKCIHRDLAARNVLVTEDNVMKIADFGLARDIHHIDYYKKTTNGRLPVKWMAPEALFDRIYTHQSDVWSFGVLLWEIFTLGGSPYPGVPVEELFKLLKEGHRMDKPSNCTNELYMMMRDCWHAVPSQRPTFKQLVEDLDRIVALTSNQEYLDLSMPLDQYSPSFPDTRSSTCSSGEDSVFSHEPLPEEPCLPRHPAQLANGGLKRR
Assay [17] has as its target Insulin-like growth factor 1 receptor (Homo sapiens) (UniProt P08069). The assay can be described thus: Inhibition of IGF1R at 10 uM in presence of ATP at Km level by kinase profiler method.
For assay [18], the system named is HEY. The assay can be described thus: Cytotoxicity against human HEY cells incubated for 72 hrs by MTT assay. In kind it is functional, cell-based.
Assay [19] deals with Vascular endothelial growth factor receptor 2 (Homo sapiens) (UniProt P35968). Particulars: at 10 µM.
Chain of Vascular endothelial growth factor receptor 2 (Homo sapiens) (P35968 whole entry): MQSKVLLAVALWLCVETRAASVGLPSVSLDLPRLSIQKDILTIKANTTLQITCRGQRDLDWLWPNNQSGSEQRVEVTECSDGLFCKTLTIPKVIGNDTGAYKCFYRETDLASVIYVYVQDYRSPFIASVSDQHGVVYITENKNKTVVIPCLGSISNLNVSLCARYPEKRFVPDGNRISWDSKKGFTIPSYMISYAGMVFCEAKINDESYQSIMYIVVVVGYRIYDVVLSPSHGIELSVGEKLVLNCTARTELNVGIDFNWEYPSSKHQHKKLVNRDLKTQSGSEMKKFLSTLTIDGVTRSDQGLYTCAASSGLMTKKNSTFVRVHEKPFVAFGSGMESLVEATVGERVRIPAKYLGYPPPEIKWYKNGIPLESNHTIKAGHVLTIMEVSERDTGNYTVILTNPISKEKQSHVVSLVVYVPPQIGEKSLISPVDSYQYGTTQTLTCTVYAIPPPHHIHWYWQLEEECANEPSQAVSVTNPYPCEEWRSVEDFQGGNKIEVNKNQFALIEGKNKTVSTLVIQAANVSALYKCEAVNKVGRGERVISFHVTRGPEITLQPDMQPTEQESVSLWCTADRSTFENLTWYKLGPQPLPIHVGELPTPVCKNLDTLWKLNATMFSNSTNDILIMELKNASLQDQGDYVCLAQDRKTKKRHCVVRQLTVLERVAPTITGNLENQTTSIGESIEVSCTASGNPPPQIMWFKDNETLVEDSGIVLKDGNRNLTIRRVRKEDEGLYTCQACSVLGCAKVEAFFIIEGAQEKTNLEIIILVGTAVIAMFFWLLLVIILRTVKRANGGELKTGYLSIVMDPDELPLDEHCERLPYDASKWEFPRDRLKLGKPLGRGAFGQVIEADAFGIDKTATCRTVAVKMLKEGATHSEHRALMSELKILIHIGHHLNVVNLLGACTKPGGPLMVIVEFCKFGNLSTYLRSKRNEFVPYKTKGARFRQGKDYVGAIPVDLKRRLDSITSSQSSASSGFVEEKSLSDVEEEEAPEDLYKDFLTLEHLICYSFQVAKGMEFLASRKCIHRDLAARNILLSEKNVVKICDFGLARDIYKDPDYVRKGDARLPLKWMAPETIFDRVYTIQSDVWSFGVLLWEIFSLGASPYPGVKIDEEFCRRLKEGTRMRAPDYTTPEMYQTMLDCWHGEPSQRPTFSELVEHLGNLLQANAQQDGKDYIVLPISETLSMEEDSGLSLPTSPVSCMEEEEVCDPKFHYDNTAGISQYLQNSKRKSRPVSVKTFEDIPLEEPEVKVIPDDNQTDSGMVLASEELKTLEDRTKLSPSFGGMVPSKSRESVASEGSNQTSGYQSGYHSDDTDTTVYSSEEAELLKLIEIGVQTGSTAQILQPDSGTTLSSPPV
Assay [20] concerns the target Angiopoietin-1 receptor (Homo sapiens) (UniProt Q02763). The assay can be described thus: Inhibition of TIE2 at 10 uM in presence of ATP at Km level by kinase profiler method.
Assay [21] has as its target Hepatocyte growth factor receptor (Homo sapiens) (UniProt P08581). The assay can be described thus: Inhibition of MET at 10 uM in presence of ATP at Km level by kinase profiler method.
Assay [22] addresses Vascular endothelial growth factor receptor 2 (Homo sapiens) (UniProt P35968). The assay can be described thus: Inhibition of KDR at 10 uM in presence of ATP at Km level by kinase profiler method.
Assay [23] has as its system MDA-MB-435. The assay can be described thus: Induction of cell cycle arrest in human in human MDA-MB-435 cells assessed as accumulation at G0/G1 phase at 2 times cytotoxic IC50 level after 48 hrs by propidium iodide staining based flow cytometry (reference value: 36%). In kind it is functional.
The subject of assay [24] is MDA-MB-435. The assay can be described thus: Induction of cell cycle arrest in human in human MDA-MB-435 cells assessed as accumulation at G0/G1 phase at 2 times cytotoxic IC50 level after 12 hrs by propidium iodide staining based flow cytometry. In kind it is functional.
Assay [25] has as its target T2, Human immunodeficiency virus type 1 integrase (Human immunodeficiency virus 1, UniProt Q7ZJM1). The assay can be described thus: Inhibition of HIV1 integrase strand transfer activity using [32P]-labeled linear oligonucleotide substrate.
The target of assay [26] is T2, Human immunodeficiency virus type 1 integrase. The assay can be described thus: Inhibition of HIV1 integrase 3'-processing activity using [32P]-labeled linear oligonucleotide substrate.

Chain of Proto-oncogene tyrosine-protein kinase Src (Homo sapiens) (P12931 2-536 limits assumed): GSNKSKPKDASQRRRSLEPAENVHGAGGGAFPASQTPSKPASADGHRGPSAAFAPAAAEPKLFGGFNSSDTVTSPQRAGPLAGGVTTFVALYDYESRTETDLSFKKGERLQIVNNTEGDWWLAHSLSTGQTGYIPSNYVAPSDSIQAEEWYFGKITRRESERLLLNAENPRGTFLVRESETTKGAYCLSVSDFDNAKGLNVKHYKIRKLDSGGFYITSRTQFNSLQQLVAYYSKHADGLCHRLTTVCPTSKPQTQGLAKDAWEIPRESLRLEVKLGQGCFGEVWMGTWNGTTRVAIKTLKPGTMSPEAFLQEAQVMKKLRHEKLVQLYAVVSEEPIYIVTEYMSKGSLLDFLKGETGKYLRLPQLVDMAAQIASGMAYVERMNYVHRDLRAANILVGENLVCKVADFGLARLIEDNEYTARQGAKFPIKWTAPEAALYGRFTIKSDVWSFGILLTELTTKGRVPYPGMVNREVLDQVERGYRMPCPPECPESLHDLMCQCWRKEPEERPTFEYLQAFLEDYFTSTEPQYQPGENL
Chain of Insulin-like growth factor 1 receptor (Homo sapiens) (P08069 31-736 limits assumed): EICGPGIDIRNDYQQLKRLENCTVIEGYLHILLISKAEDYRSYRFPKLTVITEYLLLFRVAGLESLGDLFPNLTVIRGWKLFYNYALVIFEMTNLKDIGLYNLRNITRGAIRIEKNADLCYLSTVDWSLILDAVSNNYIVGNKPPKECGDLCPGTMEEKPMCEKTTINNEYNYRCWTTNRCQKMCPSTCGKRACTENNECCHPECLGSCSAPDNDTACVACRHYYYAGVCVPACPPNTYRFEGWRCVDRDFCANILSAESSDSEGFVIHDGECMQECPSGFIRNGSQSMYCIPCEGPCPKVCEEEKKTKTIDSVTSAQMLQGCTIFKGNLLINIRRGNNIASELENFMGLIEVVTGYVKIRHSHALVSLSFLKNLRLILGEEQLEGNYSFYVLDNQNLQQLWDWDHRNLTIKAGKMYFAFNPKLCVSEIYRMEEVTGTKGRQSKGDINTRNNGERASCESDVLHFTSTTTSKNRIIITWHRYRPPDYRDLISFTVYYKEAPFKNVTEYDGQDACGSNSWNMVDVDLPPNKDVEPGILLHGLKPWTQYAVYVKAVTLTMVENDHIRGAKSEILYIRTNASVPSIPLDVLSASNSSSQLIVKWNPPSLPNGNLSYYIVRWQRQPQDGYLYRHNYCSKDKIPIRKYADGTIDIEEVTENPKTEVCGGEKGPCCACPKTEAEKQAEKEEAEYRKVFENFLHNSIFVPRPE
Chain of Insulin-like growth factor 1 receptor (Homo sapiens) (P08069 741-1367 limits assumed): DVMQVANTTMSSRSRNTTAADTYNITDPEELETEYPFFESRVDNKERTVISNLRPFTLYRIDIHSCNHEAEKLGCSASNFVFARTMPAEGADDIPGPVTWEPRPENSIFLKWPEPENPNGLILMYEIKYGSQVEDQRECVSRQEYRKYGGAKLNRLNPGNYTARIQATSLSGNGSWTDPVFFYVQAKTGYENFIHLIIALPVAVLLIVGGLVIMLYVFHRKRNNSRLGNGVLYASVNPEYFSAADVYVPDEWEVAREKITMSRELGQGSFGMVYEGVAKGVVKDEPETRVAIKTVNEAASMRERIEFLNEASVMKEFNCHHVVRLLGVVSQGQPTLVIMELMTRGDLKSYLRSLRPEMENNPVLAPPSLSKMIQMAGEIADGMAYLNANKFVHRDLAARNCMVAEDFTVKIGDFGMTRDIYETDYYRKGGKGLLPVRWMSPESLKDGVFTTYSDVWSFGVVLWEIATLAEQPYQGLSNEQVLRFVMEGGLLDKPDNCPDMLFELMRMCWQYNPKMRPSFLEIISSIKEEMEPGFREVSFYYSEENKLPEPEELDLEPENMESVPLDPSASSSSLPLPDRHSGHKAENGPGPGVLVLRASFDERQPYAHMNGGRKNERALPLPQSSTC
T2 sequence (Q7ZJM1 whole entry): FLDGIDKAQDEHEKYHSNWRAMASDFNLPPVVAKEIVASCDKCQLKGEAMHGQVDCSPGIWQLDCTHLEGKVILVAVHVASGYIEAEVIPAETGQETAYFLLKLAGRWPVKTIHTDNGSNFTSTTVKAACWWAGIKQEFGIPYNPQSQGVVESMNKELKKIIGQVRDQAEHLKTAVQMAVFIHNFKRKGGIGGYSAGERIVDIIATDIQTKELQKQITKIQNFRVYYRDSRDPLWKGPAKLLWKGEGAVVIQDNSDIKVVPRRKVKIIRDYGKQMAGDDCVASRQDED

In general, inhibition refers to the change of the read-out against control, counted positive when it falls. The IC50 is the concentration that inhibits the measured activity by half. Low values mean greater potency in that assay, high ones weaker potency in that assay. For the molecule `N[C@H]1CC[C@H](Nc2c(C(=O)NCc3ccc(F)cc3)nc(Br)c3cccnc23)CC1`, the results for the inhibition in [1], in [2] and in assay [5] were 13%, 7% and “Dose-dependent effect”, respectively. Also, the outcome in assay [3] was Active. In assay [4], the inhibition entry is “Active”. The IC50 in [6] is 5 µM; in assay [7] it was below 1 µM; in [8], 2 µM; in assay [9], 2 µM; in assay [10], 7 µM; in assay [11], 4 µM. This molecule gave an IC50 in assay [12] of 6 µM.
In the case of `N[C@H]1CC[C@H](Nc2c(C(=O)NCc3ccc(Cl)cc3)nc(Br)c3cccnc23)CC1`, the inhibition entry in assay [13], in [14], in [15], in assay [16] and in assay [17] was “Active” in each case. Also, the inhibition in assay [1] turned out to be 70%; in assay [2], 0%; in [19], 34%. For the same molecule, the IC50 in assay [18] came out at 1 µM; in assay [9], 2 µM; in [10], 4 µM; in assay [12], 1 µM.
Turning to `COc1ccc(CNC(=O)c2nc(Br)c3cccnc3c2N[C@H]2CC[C@H](N)CC2)cc1`, the inhibition entry in assay [20], in [21], in assay [22], in assay [16] and in [17] was “Active” in each case. For the same molecule, the inhibition stood at 76% in assay [1], 0% in [2] and 2% in assay [19]. The IC50 was 4 µM in assay [18], 5 µM in [9], 3 µM in assay [10] and 5 µM in assay [12].
With `N[C@H]1CC[C@H](Nc2c(C(=O)NCc3ccc(Cl)cc3Cl)nc(Br)c3cccnc23)CC1`, the inhibition result in assay [13], in [14], in assay [15], in [16] and in assay [17] was “Active” in each case. Further, the inhibition in [1] is 90%; in [2], 13%; in assay [19], 41%. Also, the IC50 was determined as 5 µM in assay [18], 6 µM in [9], 6 µM in [10] and 5.8 µM in [12].
Take `NCCCNc1c(C(=O)NCc2ccc(F)cc2)nc(Br)c2cccnc12`: in assay [23], the Activity is 61%. Moreover, the result in [24] was Active. In addition, in assay [4], the inhibition entry is “Active”. Besides, the IC50 in assay [8] is 6 µM; in assay [10], above 20 µM; in assay [11], 18 µM; in assay [12], 5 µM; in assay [25], above 100 µM; in assay [26] it was above 100 µM.
